Reference: PMC10842602 (Bioorganic & medicinal chemistry, 2023)
Numbering of substitutions follows the chain as printed.

How the values were obtained:
[1] = molecular target: Maxi-K (Slo1 α1/β3) (Homo sapiens, UniProt Q12791); assay: Tl+ flux assay in HEK-293 cells expressing Maxi-K; assay type: cell-based; settings: CRC
[2] = molecular target: T1, WT human SLACK (Homo sapiens, UniProt Q5JUK3); assay: Tl+ flux assay in HEK-293 cells stably expressing WT human SLACK; assay type: cell-based; settings: CRC; IC50 for compounds of mode Inh (also cells printed Inactive)
T1 sequence (Q5JUK3 1-1235 isoform Q5JUK3-3): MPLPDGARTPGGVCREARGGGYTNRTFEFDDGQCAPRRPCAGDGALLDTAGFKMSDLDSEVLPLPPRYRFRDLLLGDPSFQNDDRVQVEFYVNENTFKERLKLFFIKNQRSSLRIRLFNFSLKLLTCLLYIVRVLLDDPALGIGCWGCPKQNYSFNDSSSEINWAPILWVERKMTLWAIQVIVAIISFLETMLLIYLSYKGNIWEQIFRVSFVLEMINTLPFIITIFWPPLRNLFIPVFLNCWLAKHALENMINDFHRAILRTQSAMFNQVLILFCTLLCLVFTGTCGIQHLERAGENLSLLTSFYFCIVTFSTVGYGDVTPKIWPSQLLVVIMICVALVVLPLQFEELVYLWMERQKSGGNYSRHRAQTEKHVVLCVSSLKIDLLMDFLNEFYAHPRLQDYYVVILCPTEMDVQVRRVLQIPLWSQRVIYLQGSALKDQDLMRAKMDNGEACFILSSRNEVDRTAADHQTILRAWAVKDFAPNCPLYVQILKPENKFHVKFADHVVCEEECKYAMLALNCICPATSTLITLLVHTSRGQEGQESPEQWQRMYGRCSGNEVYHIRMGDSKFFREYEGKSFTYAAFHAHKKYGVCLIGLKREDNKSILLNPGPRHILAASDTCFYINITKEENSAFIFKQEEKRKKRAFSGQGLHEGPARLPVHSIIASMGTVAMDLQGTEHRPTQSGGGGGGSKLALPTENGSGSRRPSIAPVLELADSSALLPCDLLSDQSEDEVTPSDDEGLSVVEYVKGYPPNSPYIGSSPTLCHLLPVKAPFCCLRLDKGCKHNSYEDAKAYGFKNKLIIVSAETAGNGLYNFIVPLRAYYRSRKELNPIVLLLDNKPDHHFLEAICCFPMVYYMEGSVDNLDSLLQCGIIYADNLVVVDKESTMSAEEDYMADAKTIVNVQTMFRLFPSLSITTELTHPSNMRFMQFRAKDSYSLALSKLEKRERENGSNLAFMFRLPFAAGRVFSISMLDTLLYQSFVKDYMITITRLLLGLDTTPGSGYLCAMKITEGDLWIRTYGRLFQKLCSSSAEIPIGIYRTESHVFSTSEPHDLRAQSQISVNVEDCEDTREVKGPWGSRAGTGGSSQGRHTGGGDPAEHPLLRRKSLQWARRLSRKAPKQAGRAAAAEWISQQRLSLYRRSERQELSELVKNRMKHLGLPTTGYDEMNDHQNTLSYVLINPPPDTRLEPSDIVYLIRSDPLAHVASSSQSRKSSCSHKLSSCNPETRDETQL
Method in brief: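 Stably transfected HEK-293 cells expressing wild-type human SLACK; thallium flux read-out. IC50 or EC50 taken from concentration-response curves, and each compound classed as inhibitor, activator or not active. Efficacy is the response amplitude at 30 μM test compound, as a percentage of the maximum response to a reference SLACK inhibitor (for inhibitors) or loxapine (for activators).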

[3] = molecular target: T1, WT human SLACK; assay: Whole-cell voltage-clamp electrophysiology, automated patch clamp; assay type: cell-based; settings: CRC, CHO cells expressing WT SLACK
Method in brief: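 CHO cells stably expressing wild-type human SLACK. Currents recorded in whole-cell voltage-clamp mode on an automated patch clamp platform. IC50 derived from concentration-response data for a selected subset of analogs.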

[4] = Metabolic stability in mouse liver microsomes; assay type: in vitro ADME; settings: multiple time points
[5] = molecular target: hERG (Homo sapiens, UniProt Q12809); assay: Tl+ flux assay in HEK-293 stably expressing hERG; assay type: cell-based; settings: 10 μM concentration
[6] = molecular target: T2, human A934T SLACK (Homo sapiens, UniProt Q5JUK3, A915T); assay: Tl+ flux assay in HEK-293 cells expressing A934T SLACK; assay type: cell-based; settings: CRC
T2 sequence (Q5JUK3 1-1235 isoform Q5JUK3-3 A934T): T1 sequence (Q5JUK3 1-1235 isoform Q5JUK3-3) with A934T

[7] = test system: GABAA Cl– channels; settings: binding displacement assay; cited from earlier work
[8] = test system: neurons from Kcnt1^L/L mice; settings: brain slices, 10 μM; cited from earlier work

Sequence of Maxi-K (Slo1 α1/β3) (Q12791 whole entry, species assumed): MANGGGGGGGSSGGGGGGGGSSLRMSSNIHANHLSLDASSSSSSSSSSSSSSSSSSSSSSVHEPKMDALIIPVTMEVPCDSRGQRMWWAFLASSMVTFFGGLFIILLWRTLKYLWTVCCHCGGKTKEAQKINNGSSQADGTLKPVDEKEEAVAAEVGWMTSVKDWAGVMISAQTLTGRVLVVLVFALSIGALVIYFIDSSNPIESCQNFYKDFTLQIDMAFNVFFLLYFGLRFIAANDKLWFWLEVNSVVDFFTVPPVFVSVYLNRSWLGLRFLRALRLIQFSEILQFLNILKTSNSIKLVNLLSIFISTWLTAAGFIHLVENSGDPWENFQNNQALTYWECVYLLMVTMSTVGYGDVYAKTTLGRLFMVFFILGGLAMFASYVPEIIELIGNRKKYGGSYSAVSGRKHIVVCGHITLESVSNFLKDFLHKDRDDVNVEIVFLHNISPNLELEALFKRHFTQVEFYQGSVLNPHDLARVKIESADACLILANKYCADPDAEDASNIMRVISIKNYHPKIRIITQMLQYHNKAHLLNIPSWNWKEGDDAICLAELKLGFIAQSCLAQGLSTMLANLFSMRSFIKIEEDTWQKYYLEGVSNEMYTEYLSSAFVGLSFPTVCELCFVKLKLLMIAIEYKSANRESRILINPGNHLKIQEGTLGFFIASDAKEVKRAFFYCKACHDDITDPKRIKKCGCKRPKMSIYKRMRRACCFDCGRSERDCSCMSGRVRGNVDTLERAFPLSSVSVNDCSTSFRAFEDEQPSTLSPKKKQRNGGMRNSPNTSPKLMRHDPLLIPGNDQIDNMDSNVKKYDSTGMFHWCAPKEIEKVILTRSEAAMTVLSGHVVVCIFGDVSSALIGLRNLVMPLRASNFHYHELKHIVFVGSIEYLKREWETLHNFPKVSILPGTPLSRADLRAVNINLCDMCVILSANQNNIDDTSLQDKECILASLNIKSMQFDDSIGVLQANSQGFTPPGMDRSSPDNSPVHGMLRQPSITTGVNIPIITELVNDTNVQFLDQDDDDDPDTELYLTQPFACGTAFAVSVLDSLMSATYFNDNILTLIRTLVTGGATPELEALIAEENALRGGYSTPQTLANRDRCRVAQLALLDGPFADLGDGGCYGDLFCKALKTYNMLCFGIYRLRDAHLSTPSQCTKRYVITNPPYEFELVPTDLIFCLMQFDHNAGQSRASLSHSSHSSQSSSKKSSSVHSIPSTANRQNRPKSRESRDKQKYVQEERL
Sequence of Maxi-K (Slo1 α1/β3) (Q9NPA1 whole entry partner, species assumed): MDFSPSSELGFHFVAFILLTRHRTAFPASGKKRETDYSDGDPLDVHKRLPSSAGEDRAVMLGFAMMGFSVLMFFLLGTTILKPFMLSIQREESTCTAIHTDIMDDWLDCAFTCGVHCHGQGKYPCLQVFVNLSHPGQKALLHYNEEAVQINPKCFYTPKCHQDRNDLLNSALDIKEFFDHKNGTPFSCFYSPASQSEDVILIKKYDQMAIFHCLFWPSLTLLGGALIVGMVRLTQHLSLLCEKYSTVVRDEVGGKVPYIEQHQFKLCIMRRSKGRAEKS
Sequence of hERG (Q12809 whole entry): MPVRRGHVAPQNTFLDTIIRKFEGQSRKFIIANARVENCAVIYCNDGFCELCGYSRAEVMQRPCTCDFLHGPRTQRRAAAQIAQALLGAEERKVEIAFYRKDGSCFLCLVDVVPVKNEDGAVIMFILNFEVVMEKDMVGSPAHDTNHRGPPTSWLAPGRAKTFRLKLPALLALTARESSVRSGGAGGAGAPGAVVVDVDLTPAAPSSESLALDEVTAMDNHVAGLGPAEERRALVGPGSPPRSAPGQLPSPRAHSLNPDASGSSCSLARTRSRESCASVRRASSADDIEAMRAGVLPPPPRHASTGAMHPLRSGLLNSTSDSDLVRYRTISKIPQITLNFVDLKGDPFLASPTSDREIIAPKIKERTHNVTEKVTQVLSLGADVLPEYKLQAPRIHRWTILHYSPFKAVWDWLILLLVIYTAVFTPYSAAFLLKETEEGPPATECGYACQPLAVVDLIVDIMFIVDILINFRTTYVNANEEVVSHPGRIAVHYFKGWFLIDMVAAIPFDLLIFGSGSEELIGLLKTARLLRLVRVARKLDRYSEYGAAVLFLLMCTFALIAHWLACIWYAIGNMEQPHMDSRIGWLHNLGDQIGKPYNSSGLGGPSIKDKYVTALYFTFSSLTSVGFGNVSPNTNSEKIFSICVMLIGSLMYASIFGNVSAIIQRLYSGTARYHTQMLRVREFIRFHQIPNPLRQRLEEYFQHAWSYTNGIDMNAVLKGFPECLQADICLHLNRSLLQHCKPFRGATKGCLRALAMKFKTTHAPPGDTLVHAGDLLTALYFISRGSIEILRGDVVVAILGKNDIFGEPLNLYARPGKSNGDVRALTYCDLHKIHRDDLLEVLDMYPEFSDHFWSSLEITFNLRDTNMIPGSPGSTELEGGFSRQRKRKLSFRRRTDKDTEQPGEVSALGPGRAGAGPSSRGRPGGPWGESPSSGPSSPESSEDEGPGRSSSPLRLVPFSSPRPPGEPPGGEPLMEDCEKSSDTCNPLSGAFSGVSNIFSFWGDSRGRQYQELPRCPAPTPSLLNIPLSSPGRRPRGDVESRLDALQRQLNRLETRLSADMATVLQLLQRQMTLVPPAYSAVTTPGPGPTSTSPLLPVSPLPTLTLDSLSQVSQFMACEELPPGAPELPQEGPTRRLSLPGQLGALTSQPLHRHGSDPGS

Structure (SMILES) | Maxi-K (Slo1 α1/β3) IC50 [1] | IC50 / EC50 [2] [µM] | IC50 (whole-cell EP) [3] | predicted hepatic clearance (CLHEP) [4] [mL/min/kg] | hERG activity [5] | A934T IC50 [6] | displacement at GABAA Cl– channels [7] [%] | firing in neurons [8]
CCOc1ccccc1S(=O)(=O)N1CC(c2nc(-c3ccsc3)no2)C1 [Compound 5, 5-(1-((2-Ethoxyphenyl)sulfonyl)azetidin-3-yl)-3-(thiophen-3-yl)-1,2,4-oxadiazole] | inactive | 2.1 | submicromolar potency |  |  |  |  | 
O=S(=O)(c1cccc2cccnc12)N1CC(c2nc(-c3ccc(F)cc3)no2)C1 [Compound 121, 3-(4-Fluorophenyl)-5-(1-(quinolin-8-ylsulfonyl)azetidin-3-yl)-1,2,4-oxadiazole] | inactive | 7.4 |  | 75 |  |  |  | 
Cc1ccc2cccc(S(=O)(=O)N3CC(c4nc(-c5ccc(F)cc5)no4)C3)c2n1 [Compound 122, 3-(4-Fluorophenyl)-5-(1-((2-methylquinolin-8-yl)sulfonyl)azetidin-3-yl)-1,2,4-oxadiazole] | inactive | 1.1 | submicromolar potency |  | inactive | submicromolar potency |  | 
CCOc1ccccc1S(=O)(=O)N1CC(c2nc(-c3ccc(F)s3)no2)C1 [Compound 60, 5-(1-((2-Ethoxyphenyl)sulfonyl)azetidin-3-yl)-3-(5-fluorothiophen-2-yl)-1,2,4-oxadiazole] | inactive | 4.8 | submicromolar potency |  |  | submicromolar potency |  | 
O=S(=O)(c1cccc2c1OCCC2)N1CC(c2nc(-c3ccc(F)cc3)no2)C1 [Compound 119, 5-(1-(chroman-8-ylsulfonyl)azetidin-3-yl)-3-(4-fluorophenyl)-1,2,4-oxadiazole] | inactive | 8.7 |  |  |  |  |  | 
CCOc1ccccc1S(=O)(=O)N1CC(c2nc(-c3ccc(F)cc3Cl)no2)C1 [Compound 58, 3-(2-Chloro-4-fluorophenyl)-5-(1-((2-ethoxyphenyl)sulfonyl)azetidin-3-yl)-1,2,4-oxadiazole] | inactive | 2.1 | submicromolar potency |  |  |  |  | 
[2H]C([2H])([2H])C([2H])([2H])Oc1ccccc1S(=O)(=O)N1CC(c2nc(-c3ccc(F)cc3)no2)C1 [Compound 109, 5-(1-((2-(Ethoxy-d5)phenyl)sulfonyl)azetidin-3-yl)-3-(4-fluorophenyl)-1,2,4-oxadiazole] | inactive | 5.4 |  |  |  |  |  | 
CCOc1ccccc1S(=O)(=O)N1CCC(c2nc(-c3ccc(F)cc3)no2)CC1 [Compound 76] | inactive | 4.9 |  |  |  |  |  | 
CC(C)Oc1ccccc1S(=O)(=O)N1CC(c2nc(-c3ccsc3)no2)C1 [Compound 27, 5-(1-((2-Isopropoxyphenyl)sulfonyl)azetidin-3-yl)-3-(thiophen-3-yl)-1,2,4-oxadiazole] | inactive | 3.7 |  |  |  |  |  | 
C[C@H](NC(=O)c1cc(C(F)(F)F)nn1C)c1nc(-c2ccnc(C(F)(F)F)c2)no1 [Compound 3] |  |  |  |  |  |  | 74 | significant reduction in the firing
